tolC growth inh – growth inhibitors of E. coli tolC mutant, primary screen, strain BW25113 ΔtolC::kan, 384-well | OD615 | growth inhibition, % at 10 µM (by protocol) | 65,000 compounds, 2.2% hits;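 active means growth inhibition at or above a cutoff equal to the mean over every tested compound plus 3 SD, cut at about 60% in these data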;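 further: growth measured after 20 h incubation at 37 °C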
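signal = optical density read at 615 nm | test system = E. coli ΔtolC::kan strain BW25113 | timing = 20 h compound exposure of bacteria at 37 °C | buffer or medium = LB medium plus 50 µg/mL kanamycin | compound dosing = 10 µM final, single dose | evaluation = % inhibition of E. coli growth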
Ecoli WT expand – growth inhibitors of wild-type E. coli, primary screen, strain BW25113, expanded library, OD600; 98,000 compounds, 0.15% hits; OD600 absorbance; growth inhibition, % at 100 µM;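 active means growth inhibition above about 50% at one test dose, limit read from the data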;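 further: growth measured after 20 h incubation at 37 °C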
Phagocytosis inh – inhibitors of macrophage phagocytosis, primary screen, imaging, J774A.1 cells, IgG beads; inhibition, % at 5 µM; J774A.1 macrophage IgG-bead phagocytosis; AID 1029, 2008; 110,000 compounds, 0.07% hits;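 active means inhibition above the mean of the plate negative controls plus 5 SD, cut at about 13% in these data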;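 further: phagocytic index as fraction of beads internalized from green versus red external bead signal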
Mac1 fbg inh – inhibitors of CD11b/CD18 adhesion to fibrinogen, primary screen, K562 cells, luminescence. Integrin beta-2 (Homo sapiens) + Integrin alpha-M (Homo sapiens), P05107+P11215. inhibition, % at 10 µM. 93,000 compounds, 0.54% hits. AID 1497, 2009. ATPlite luminescence; Mn2+ added to activate the integrin;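 active means primary inhibition of 50% or more at 10 µM, then 40% or more on retest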
Target sequence (P05107 whole entry, looked up, other chains not shown): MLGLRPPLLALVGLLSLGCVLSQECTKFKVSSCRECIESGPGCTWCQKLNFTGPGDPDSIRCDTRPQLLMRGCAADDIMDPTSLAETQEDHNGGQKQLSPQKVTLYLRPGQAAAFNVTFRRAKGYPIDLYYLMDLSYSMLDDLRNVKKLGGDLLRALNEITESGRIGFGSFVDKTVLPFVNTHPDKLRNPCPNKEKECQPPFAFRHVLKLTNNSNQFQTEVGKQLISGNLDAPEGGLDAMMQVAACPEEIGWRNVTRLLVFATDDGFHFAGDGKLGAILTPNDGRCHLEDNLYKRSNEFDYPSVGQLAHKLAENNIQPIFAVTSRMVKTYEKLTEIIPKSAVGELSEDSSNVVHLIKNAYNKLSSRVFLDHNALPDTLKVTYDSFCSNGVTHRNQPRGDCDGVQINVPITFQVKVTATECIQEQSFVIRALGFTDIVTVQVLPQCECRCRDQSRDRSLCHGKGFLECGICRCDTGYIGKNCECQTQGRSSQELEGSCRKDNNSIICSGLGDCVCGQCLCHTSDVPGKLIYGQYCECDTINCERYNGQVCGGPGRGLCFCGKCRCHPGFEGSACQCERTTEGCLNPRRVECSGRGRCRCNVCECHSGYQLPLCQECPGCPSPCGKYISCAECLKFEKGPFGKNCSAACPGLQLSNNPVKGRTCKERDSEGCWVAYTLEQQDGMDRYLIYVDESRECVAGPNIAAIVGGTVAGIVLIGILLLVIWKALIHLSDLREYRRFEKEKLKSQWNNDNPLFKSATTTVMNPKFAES
CD11b adhes enh – enhancers of CD11b/CD18 adhesion to fibrinogen, primary screen, K562 cells, luminescence; Integrin beta-2 (Homo sapiens) + Integrin alpha-M (Homo sapiens), P05107+P11215; AID 1499, 2009; activation, % at 10 µM; ATPlite luminescence; 93,000 compounds, 0.07% hits;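 active means 10 µM primary screen giving 50% or more activity, confirmed by 40% or more on retest at that dose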
A number is an active result; [ ] = remark or other dose. This is one part of a sample in which hits are shown more often than they occur.

Results for O=C(COc1ccc2c(c1)CCC2)NCc1ccc(Cl)cc1 ?
Phagocytosis inh: inactive

How did O=C(COc1ccc(Br)cc1)Nc1ccncc1 do in these assays?
Ecoli WT expand: inactive; Phagocytosis inh: inactive; Mac1 fbg inh: inactive; CD11b adhes enh: inactive

How did c1ccc2nc3c(nc2c1)CCc1nonc1-3 do in these assays?
tolC growth inh: inactive; Ecoli WT expand: inactive; Phagocytosis inh: inactive; Mac1 fbg inh: inactive; CD11b adhes enh: inactive

What do the screens show for `CCCCn1c(NC(C)=O)c(C#N)c2nc3ccccc3nc21`?
tolC growth inh: inactive; Ecoli WT expand: inactive; Phagocytosis inh: inactive; Mac1 fbg inh: inactive; CD11b adhes enh: inactive

How did O=C(Nc1nc(=S)ss1)c1ccc(Cl)cc1Cl do in these assays?
Ecoli WT expand: inactive; Mac1 fbg inh: 114; CD11b adhes enh: inactive

Results for O=C(O)CCCCCN1C(=O)/C(=C\c2ccncc2)SC1=S ?
Phagocytosis inh: inactive

How did C=CCSC1=N/C(=C/c2ccsc2)C(=O)N1c1ccccc1 do in these assays?
Phagocytosis inh: inactive

Results for Cc1c(C)c2ccc(OS(C)(=O)=O)c(C)c2oc1=O ?
Phagocytosis inh: inactive

How did COC(=O)c1c(NC(=O)c2ccc(C)c(S(=O)(=O)Nc3ccccc3C)c2)sc2c1CCCC2 do in these assays?
Ecoli WT expand: inactive; Phagocytosis inh: inactive; Mac1 fbg inh: inactive; CD11b adhes enh: inactive

How did CCn1c(SCC(=O)Nc2nc(-c3ccc(C)cc3)cs2)nnc1-c1ccccc1O do in these assays?
tolC growth inh: 84; Ecoli WT expand: inactive; Phagocytosis inh: inactive; Mac1 fbg inh: inactive; CD11b adhes enh: inactive

What do the screens show for `Cc1ccc(C2C(/C=C3/SC(=S)NC3=O)=C(c3cccs3)Oc3ccccc32)cc1` (centres undefined)?
Ecoli WT expand: inactive; Phagocytosis inh: inactive; Mac1 fbg inh: 78; CD11b adhes enh: inactive

How did O=C(NC(c1ccccc1)C(Cl)(Cl)Cl)c1ccccc1 (centres undefined) do in these assays?
Phagocytosis inh: inactive

What do the screens show for `S=c1[nH]nc(-c2ccccn2)n1/N=C/c1ccc(Br)s1`?
Phagocytosis inh: inactive; Mac1 fbg inh: inactive; CD11b adhes enh: inactive

How did CCc1nnc(NC(=O)c2ccc(S(=O)(=O)N(CC(C)C)CC(C)C)cc2)o1 do in these assays?
tolC growth inh: 99.4; Ecoli WT expand: inactive

Results for Cc1ccc(S(=O)(=O)CC2CSc3nc(N)cc(=O)n32)cc1 (centres undefined) ?
tolC growth inh: inactive; Ecoli WT expand: inactive; Phagocytosis inh: inactive; Mac1 fbg inh: inactive; CD11b adhes enh: inactive

Results for CCCCc1ccc(/C=C2\C(=O)ON=C2c2ccccc2)s1 ?
Phagocytosis inh: 39.3[artifact]

How did COc1cc(/C=N/NC(=O)c2ccc(O)cc2)ccc1Oc1ccc([N+](=O)[O-])cn1 do in these assays?
Phagocytosis inh: inactive; Mac1 fbg inh: inactive; CD11b adhes enh: inactive

Results for Cc1ccc(NC(=O)CCNC(=O)c2ccco2)cc1 ?
Phagocytosis inh: inactive

Results for Cc1ccc2c(c1)c1c(n2CC(O)Cn2c(C)nc3ccccc32)/C(=N\O)CCC1 (centres undefined) ?
tolC growth inh: 78; Ecoli WT expand: inactive; Phagocytosis inh: inactive; Mac1 fbg inh: inactive; CD11b adhes enh: inactive

How did Cc1ccc(C(=O)NC(=S)Nc2ccc(Oc3ccc(Cl)cc3)cc2)cc1 do in these assays?
Ecoli WT expand: inactive

How did C=CCN(CC=C)c1nc2ccccc2nc1C(C#N)C(=O)OCCOC (centres undefined) do in these assays?
tolC growth inh: inactive; Ecoli WT expand: inactive; Phagocytosis inh: inactive; Mac1 fbg inh: inactive; CD11b adhes enh: inactive

Results for Cc1csc(SCC(=O)Nc2nc(-c3ccccc3)cs2)n1 ?
tolC growth inh: 91; Ecoli WT expand: inactive; Phagocytosis inh: inactive; Mac1 fbg inh: inactive; CD11b adhes enh: inactive

How did Cc1ccc(C)n1-n1cnc2sc3c(c2c1=O)CCCCC3 do in these assays?
Ecoli WT expand: inactive; Phagocytosis inh: inactive; Mac1 fbg inh: inactive; CD11b adhes enh: inactive

How did CC(=O)Oc1ccc(-c2cccc(C(=O)NCCCO)c2)cc1 do in these assays?
Phagocytosis inh: inactive

How did CC(=O)c1ccc(NC(=O)Nc2cccc(Cl)c2)cc1 do in these assays?
Ecoli WT expand: 52; Mac1 fbg inh: 97; CD11b adhes enh: inactive

How did COC(=O)c1c(NC(=O)CCc2ccc(C)o2)sc(C)c1C do in these assays?
tolC growth inh: 61; Ecoli WT expand: inactive; Phagocytosis inh: inactive; Mac1 fbg inh: inactive; CD11b adhes enh: inactive

Results for O=C1/C(=C/c2ccncc2)SC(=S)N1C1CCS(=O)(=O)C1 (centres undefined) ?
Ecoli WT expand: 54.0

How did COc1ccc(Cn2c(-c3ccc(C)cc3)c[n+]3ccccc23)cc1 do in these assays?
Phagocytosis inh: inactive; Mac1 fbg inh: inactive; CD11b adhes enh: inactive

What do the screens show for `CCn1c(SCc2nc(-c3ccc(Cl)cc3)no2)nnc1-c1ccco1`?
Ecoli WT expand: inactive; Mac1 fbg inh: 58.4; CD11b adhes enh: inactive

What do the screens show for `COC(=O)c1c(NS(=O)(=O)c2ccc3ccccc3c2)sc2c1CCCC2`?
Ecoli WT expand: inactive; Phagocytosis inh: inactive; Mac1 fbg inh: 52; CD11b adhes enh: inactive

Results for O=C(COc1ccccc1)Nc1nc(-c2ccc(S(=O)(=O)N3CCOCC3)cc2)cs1 ?
tolC growth inh: inactive; Ecoli WT expand: inactive; Phagocytosis inh: inactive; Mac1 fbg inh: inactive; CD11b adhes enh: inactive

What do the screens show for `O=C1N=C(N2CCCCC2)SC1=C1CCCCC1`?
Ecoli WT expand: inactive; Mac1 fbg inh: inactive; CD11b adhes enh: inactive

How did O=C(Nc1nc(-c2cccs2)cs1)c1ccc(Cl)s1 do in these assays?
tolC growth inh: 96; Ecoli WT expand: inactive

How did O=C(Cc1ccc(Br)cc1)c1ccc(O)cc1O do in these assays?
tolC growth inh: 95; Ecoli WT expand: 59; Phagocytosis inh: inactive; Mac1 fbg inh: 78; CD11b adhes enh: inactive

What do the screens show for `Cc1cc(C)cc(NC(N)=S)c1`?
Phagocytosis inh: inactive; Mac1 fbg inh: inactive; CD11b adhes enh: inactive

Results for COC(=O)c1ccc2c(c1)C(C)(C)C(/C=C/c1ccc(O)cc1)=[N+]2C ?
Ecoli WT expand: inactive; Phagocytosis inh: inactive; Mac1 fbg inh: inactive; CD11b adhes enh: inactive

How did Cc1ccc(NC(=O)N2CCC(c3nc4c(nnn4Cc4cccc(Cl)c4)c(=O)[nH]3)CC2)cc1 do in these assays?
tolC growth inh: 99; Ecoli WT expand: inactive; Mac1 fbg inh: inactive; CD11b adhes enh: inactive

What do the screens show for `Cc1nnc(SCC(=O)Nc2sc3c(c2C(=O)c2ccccc2)CCCC3)s1`?
Phagocytosis inh: inactive

What do the screens show for `O=C(CN1CCN(S(=O)(=O)c2ccc(F)cc2)CC1)Nc1ccc(Cl)c(C(F)(F)F)c1`?
tolC growth inh: 64; Ecoli WT expand: inactive

From PubChem BioAssay
